Published values pooled from the literature.
Protocols differ between the studies behind these lines.
Target: Calcium/calmodulin-dependent protein kinase type II subunit alpha (CAMK2A, Homo sapiens, UniProt Q9UQM7)

With `O=C(NCCCN1CCOCC1)c1ccc(Nc2nccc(-c3cc4ccccc4s3)n2)cc1` the remaining binding was 68% (binding, competition with immobilised ligand; 1 µM).
For `O=C(Nc1c[nH]nc1C(=O)NC1CCNCC1)c1cc(F)cc(F)c1`, the remaining binding was 100% (binding, competition with immobilised ligand; 1 µM).
For `O=c1nc(-c2ccccn2)sc2ccccc12`, the remaining binding was 100% (cell-free assay, competition with immobilised ligand; 1 µM).
`CN(C)c1nccc(-c2cnn3ncccc23)n1` gave a remaining binding of 62% (binding; 1 µM).
`c1cncc(-c2cccc(Nc3nccc(NC4CCCCC4)n3)c2)c1` gave a remaining binding of 84% (binding, competition with immobilised ligand; 10 µM).
`CS(=O)(=O)NCC[C@H](NC(=O)c1cncc2c1cnn2-c1ccc(F)cc1)c1ccnc(S(C)(=O)=O)c1` gave a remaining binding of 100% (cell-free assay, competition with immobilised ligand; 1 µM).
The remaining binding of `CN(C)c1nccc(-c2cnc3ncccn23)n1` is reported as 92% (binding; 1 µM).
`Cn1nc(C(=O)NCc2ccc(C(=O)O)cc2)cc1-c1ccc2[nH]ccc2c1` gave a remaining binding of 79% (cell-free assay, competition with immobilised ligand; 0.1 µM).
`O=C(NCCCN1CCOCC1)c1ccc(Nc2ncc(Cl)c(-c3ccc(Cl)s3)n2)cc1` has a remaining binding of 91% (binding, competition with immobilised ligand; 1 µM).
`N[C@H]1CCN(c2nccc(-c3cnn4ncccc34)n2)C1` gave a remaining binding of 100% (binding; 1 µM).
For `CC(=O)C1=C(C)N(c2cccc(C(F)(F)F)c2)C(=O)N[C@@H]1c1ccc(C#N)nc1`, the remaining binding was 92.5% (cell-free assay, competition with immobilised ligand; 1 µM).
`FC(F)(F)Oc1cccc(-c2cnc3ccc(-c4ccncc4)nn23)c1` has a remaining binding of 14% (cell-free assay, competition with immobilised ligand; 5 µM).
`O=C(c1ccc(Nc2ncc(Cl)c(-c3cc4ccccc4s3)n2)cc1)N1CCC(N2CCCC2)CC1` has a remaining binding of 75% (binding, competition with immobilised ligand; 1 µM).
With `c1cnn2ncc(-c3ccnc(N4CCC45COC5)n3)c2c1` the remaining binding was 76% (binding; 1 µM).
`CNC(=O)[C@@H]1CC[C@@H](n2c(-c3ccc4cnccc4c3)nc3ccc(C(=O)NCc4cccc(C(N)=O)c4)cc32)C1` gave a remaining binding of 100% (binding, competition with immobilised ligand; 1 µM).
For `CN(CCCC(F)(F)F)c1nccc(-c2cnn3ncccc23)n1`, the remaining binding was 91% (binding; 1 µM).
`O=C(Nc1cnc(Oc2ccc(F)cc2)nc1)N1CCc2ncccc2[C@@H]1c1ccc(F)cc1` has a remaining binding of 92% (cell-free assay, competition with immobilised ligand; 1 µM).
The remaining binding of `Nc1ncc2c(n1)-c1c([nH]c3ccc(C#CC4CC4)cc13)CCCC2` is reported as 100% (binding, competition with immobilised ligand; 1 µM).
For `O=C(N1CCS(=O)(=O)CC1)N1C[C@H](c2ccc(OC(F)(F)F)cc2)C[C@H](c2nc(C3CC3)no2)C1`, the remaining binding was 100% (cell-free assay, competition with immobilised ligand; 1 µM).
`COc1cnc(Nc2cccc(S(N)(=O)=O)c2)nc1N1CCN(c2ccccc2)CC1` has a remaining binding of 87% (binding, competition with immobilised ligand; 1 µM).
`C[C@@H]1CCN(c2nccc(-c3cnn4ncccc34)n2)C1` gave a remaining binding of 80% (binding; 1 µM).
`O=C(NC[C@@H]1[C@H]2CN(C(=O)OCc3cc(C(F)(F)F)cc(C(F)(F)F)c3)C[C@@H]12)c1ccc2[nH]nnc2c1` gave a remaining binding of 91% (cell-free assay, competition with immobilised ligand; 1 µM).
